For one assay, the system named is Bacillus subtilis. The assay can be described thus: Antibacterial activity against Bacillus subtilis MB964 assessed as growth inhibition. The class given is functional. Put shortly: (§1)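 MIC (µg/mL) by in vitro growth inhibition in an assay system at pH 7.4. Tetracycline was run routinely to check medium, incubation conditions and inoculum virility.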
The test system of assay [1] is Pseudomonas aeruginosa. The assay can be described thus: Antibacterial activity against Pseudomonas aeruginosa MB418 assessed as growth inhibition. The class given is functional. The method, boiled down: as §1
The test system of assay [2] is Bordetella bronchiseptica. The assay can be described thus: Antibacterial activity against Bordetella bronchiseptica MB905 assessed as growth inhibition. Type of assay: functional. The method, boiled down: as §1
In the next assay the test system is Pasteurella multocida. The assay can be described thus: Antibacterial activity against Pasteurella multocida MB7 assessed as growth inhibition at 2 to 8 ug/mL. The class given is functional, organism-based.
Assay [3] has as its system Pseudomonas aeruginosa. As to the kind of experiment: Antibacterial activity against Pseudomonas aeruginosa MB2245 assessed as growth inhibition. The class given is functional. The method, boiled down:
as §1

For a further assay, the system named is Klebsiella aerogenes. As to the kind of experiment: Antibacterial activity against Klebsiella aerogenes MB1503 assessed as growth inhibition. The class given is functional. The method, boiled down:
as §1

The next assay relates to Proteus vulgaris. The assay can be described thus: Antibacterial activity against Proteus vulgaris MB838 assessed as growth inhibition at 200 ug/mL. The class given is functional, organism-based.
In assay [4] the test system is Bordetella bronchiseptica. As to the kind of experiment: Antibacterial activity against Bordetella bronchiseptica MB3551 assessed as growth inhibition. Type of assay: functional. Put shortly:
as §1

Another assay deals with Salmonella. The assay can be described thus: Antibacterial activity against Salmonella schottmuelleri MB2837 assessed as growth inhibition. The class given is functional. The method, boiled down:
as §1

The subject of assay [5] is Staphylococcus aureus. The assay can be described thus: Antibacterial activity against Staphylococcus aureus MB108 assessed as growth inhibition. The class given is functional. Put shortly:
as §1

A further assay has as its system Escherichia coli. The assay can be described thus: Antibacterial activity against Escherichia coli MB2884 assessed as growth inhibition. The class given is functional. The method, boiled down: as §1
The test system of another assay is Streptococcus pyogenes. As to the kind of experiment: Antibacterial activity against Streptococcus pyogenes assessed as growth inhibition at 2 to 8 ug/mL. Type of assay: functional, organism-based.
Assay [6] concerns Corynebacterium pseudodiphtheriticum. As to the kind of experiment: Antibacterial activity against Corynebacterium pseudodiphtheriticum assessed as growth inhibition at 2 to 8 ug/mL. Type of assay: functional, organism-based.
Assay [7] relates to Staphylococcus aureus. The assay can be described thus: Antibacterial activity against Staphylococcus aureus MB2865 assessed as growth inhibition. The class given is functional. Put shortly:
as §1

Activity calls are given as the source filed them. The calls are words filed in the database; no cut-off is given here.

Usually MIC stands for the least concentration at which growth counts as inhibited. As to `CC1(C)C2CCC(C2)C1CCC(CCC1C2CCC(C2)C1(C)C)NCCCN1CCN(CCCN)CC1.Cl` (centres undefined), the MIC in the assay on Bacillus subtilis was 8 µg/mL; in the assay on Pseudomonas aeruginosa [1], 200 µg/mL; in assay [2] it was 4 µg/mL; with Pseudomonas aeruginosa [3] it was 200 µg/mL; with Klebsiella aerogenes, 4 µg/mL; in assay [4], 8 µg/mL. Further, the MIC was 6 µg/mL in the assay on Salmonella, 6 µg/mL in the assay on Staphylococcus aureus [5], 20 µg/mL in the assay on Escherichia coli and 20 µg/mL with Staphylococcus aureus [7]. The “growth inhibition (GI)” value in the assay on Pasteurella multocida and in the assay with Streptococcus pyogenes was “Active” each time. Besides, the “growth inhibition (GI)” value (in the assay with Proteus vulgaris; in assay [6]) was “inactive” in each case.

Turning to `CC(C)c1ccc(CCC(CCc2ccc(C(C)C)cc2)NCCNCCNCCN)cc1.Cl`, the MIC turned out to be 6 µg/mL in the assay with Bacillus subtilis; 40 µg/mL in the assay with Pseudomonas aeruginosa [1]; 8 µg/mL in assay [2]; 60 µg/mL with Pseudomonas aeruginosa [3]; 40 µg/mL with Klebsiella aerogenes; 15 µg/mL in assay [4]. Moreover, the MIC was found to be 4 µg/mL in the assay with Salmonella, 6 µg/mL in the assay on Staphylococcus aureus [5], 30 µg/mL in the assay with Escherichia coli and 30 µg/mL in the assay with Staphylococcus aureus [7]. Further, the “growth inhibition (GI)” value with Pasteurella multocida and in the assay on Streptococcus pyogenes was “Active” throughout. The “growth inhibition (GI)” value (with Proteus vulgaris; in assay [6]) was “inactive” throughout.

Consider `CC1(C)C2CCC(C2)C1CCC(CCC1C2CCC(C2)C1(C)C)NCCNCCNCCCN.Cl` (centres undefined), for which the MIC in the assay with Bacillus subtilis is 6 µg/mL; with Pseudomonas aeruginosa [1], 60 µg/mL; in [2] it was 6 µg/mL; with Pseudomonas aeruginosa [3], 60 µg/mL; with Klebsiella aerogenes, 10 µg/mL; in [4] it was 30 µg/mL. Further, the MIC with Salmonella was 6 µg/mL; in the assay on Staphylococcus aureus [5], 20 µg/mL; with Escherichia coli it was 10 µg/mL; in the assay on Staphylococcus aureus [7], 6 µg/mL. Also, the “growth inhibition (GI)” value in the assay on Pasteurella multocida and with Streptococcus pyogenes was “Active” throughout. For the same compound, the “growth inhibition (GI)” value (in the assay with Proteus vulgaris; in assay [6]) was “inactive” each time.

On to `CC1(C)C2CCC(C2)C1CCC(CCC1C2CCC(C2)C1(C)C)NCCCNCCCNCCCN.Cl` (centres undefined), for which the MIC in the assay on Bacillus subtilis came out at 2 µg/mL; with Pseudomonas aeruginosa [1], 8 µg/mL; in assay [2] it was 2 µg/mL; with Pseudomonas aeruginosa [3], 8 µg/mL; in the assay on Klebsiella aerogenes, 30 µg/mL; in [4], 2 µg/mL. Further, the MIC amounted to 6 µg/mL with Salmonella, 15 µg/mL in the assay with Staphylococcus aureus [5], 10 µg/mL in the assay on Escherichia coli and 8 µg/mL in the assay on Staphylococcus aureus [7]. Moreover, the “growth inhibition (GI)” value in the assay on Pasteurella multocida and in the assay on Streptococcus pyogenes was “Active” each time. For the same compound, the “growth inhibition (GI)” value (in the assay on Proteus vulgaris; in assay [6]) was “inactive” throughout.

Regarding `CC1(C)C2CCC(C2)C1CCC(CCC1C2CCC(C2)C1(C)C)NCCNCCNCCN.Cl` (centres undefined), the MIC with Bacillus subtilis was found to be 4 µg/mL; with Pseudomonas aeruginosa [1] it was 50 µg/mL; in [2], 4 µg/mL; in the assay with Pseudomonas aeruginosa [3] it was 30 µg/mL; with Klebsiella aerogenes, 8 µg/mL; in [4], 10 µg/mL. Also, the MIC with Salmonella was 4 µg/mL; in the assay with Staphylococcus aureus [5] it was 4 µg/mL; in the assay on Escherichia coli it was 8 µg/mL; with Staphylococcus aureus [7] it was 30 µg/mL. Moreover, the “growth inhibition (GI)” value with Pasteurella multocida and in the assay with Streptococcus pyogenes was “Active” in each case. Besides, the “growth inhibition (GI)” value (in the assay with Proteus vulgaris; in assay [6]) was “inactive” each time.

As to `Cl.NCCCNCCCNC(CCCCC1CCCCC1)CCCCC1CCCCC1`, the MIC was 8 µg/mL in the assay on Bacillus subtilis; 10 µg/mL with Pseudomonas aeruginosa [1]; 4 µg/mL in assay [2]; 15 µg/mL in the assay on Pseudomonas aeruginosa [3]; 20 µg/mL in the assay with Klebsiella aerogenes; 4 µg/mL in assay [4]. The MIC in the assay on Salmonella is 6 µg/mL; in the assay on Staphylococcus aureus [5], 10 µg/mL; with Escherichia coli, 20 µg/mL; with Staphylococcus aureus [7], 20 µg/mL. Besides, the “growth inhibition (GI)” value in the assay on Pasteurella multocida and in the assay on Streptococcus pyogenes was “Active” throughout. Further, the “growth inhibition (GI)” value (in the assay with Proteus vulgaris; in assay [6]) was “inactive” each time.

For the compound `Cl.NCCCNCCCNC(CCc1ccc2ccccc2c1)CCc1ccc2ccccc2c1`, the MIC is 8 µg/mL in the assay with Bacillus subtilis; 40 µg/mL in the assay on Pseudomonas aeruginosa [1]; 4 µg/mL in [2]; 100 µg/mL with Pseudomonas aeruginosa [3]; 20 µg/mL in the assay on Klebsiella aerogenes; 4 µg/mL in [4]. For the same compound, the minimal inhibitory concentration (MIC) with Salmonella came out at 8 µg/mL; with Staphylococcus aureus [5], 6 µg/mL; in the assay on Escherichia coli, 15 µg/mL; in the assay with Staphylococcus aureus [7], 8 µg/mL. The “growth inhibition (GI)” value in the assay with Pasteurella multocida and in the assay on Streptococcus pyogenes was “Active” in each case. Also, the “growth inhibition (GI)” value (in the assay on Proteus vulgaris; in [6]) was “inactive” each time.

Turning to `Cl.NCCNCCNC(CCC1CCCCC1)CCC1CCCCC1`, the minimum inhibitory concentration (MIC) in the assay with Bacillus subtilis turned out to be 4 µg/mL; in the assay with Pseudomonas aeruginosa [1] it was 100 µg/mL; in [2], 4 µg/mL; in the assay on Pseudomonas aeruginosa [3], 100 µg/mL; with Klebsiella aerogenes, 8 µg/mL; in assay [4] it was 4 µg/mL. For the same compound, the MIC stood at 2 µg/mL with Salmonella, 4 µg/mL in the assay with Staphylococcus aureus [5], 10 µg/mL in the assay with Escherichia coli and 15 µg/mL in the assay with Staphylococcus aureus [7]. Further, the “growth inhibition (GI)” value in the assay with Pasteurella multocida and in the assay on Streptococcus pyogenes was “Active” each time. In addition, the “growth inhibition (GI)” value (in the assay with Proteus vulgaris; in [6]) was “inactive” in each case.

For `CC1(C)C2CCC(C2)C1CCC(CCC1C2CCC(C2)C1(C)C)NCCNCCCNCCN.Cl` (centres undefined), the minimum inhibitory concentration (MIC) in the assay with Bacillus subtilis was determined as 6 µg/mL; in the assay on Pseudomonas aeruginosa [1] it was 30 µg/mL; in [2], 8 µg/mL; in the assay on Pseudomonas aeruginosa [3], 15 µg/mL; with Klebsiella aerogenes it was 10 µg/mL; in assay [4], 6 µg/mL. The MIC in the assay on Salmonella was found to be 6 µg/mL; in the assay on Staphylococcus aureus [5], 6 µg/mL; in the assay on Escherichia coli, 8 µg/mL; in the assay with Staphylococcus aureus [7] it was 6 µg/mL. Further, the “growth inhibition (GI)” value with Pasteurella multocida and in the assay with Streptococcus pyogenes was “Active” throughout. In addition, the “growth inhibition (GI)” value (in the assay with Proteus vulgaris; in assay [6]) was “inactive” in each case.

With `Cl.NCCCNCCCNC(CCC1CCCC1)CCC1CCCC1`, the MIC in the assay on Bacillus subtilis is 6 µg/mL; with Pseudomonas aeruginosa [1] it was 60 µg/mL; in [2], 4 µg/mL; in the assay with Pseudomonas aeruginosa [3], 30 µg/mL; with Klebsiella aerogenes it was 15 µg/mL; in assay [4], 4 µg/mL. In addition, the MIC with Salmonella worked out at 8 µg/mL; with Staphylococcus aureus [5], 20 µg/mL; in the assay with Escherichia coli it was 30 µg/mL; in the assay with Staphylococcus aureus [7] it was 15 µg/mL. Also, the “growth inhibition (GI)” value with Pasteurella multocida and in the assay on Streptococcus pyogenes was “Active” in each case. For the same compound, the “growth inhibition (GI)” value (in the assay on Proteus vulgaris; in [6]) was “inactive” throughout.

As to `Cc1ccc(CCC(CCc2ccc(C)cc2)NCCCNCCCN)cc1.Cl`, the MIC with Bacillus subtilis worked out at 4 µg/mL; with Pseudomonas aeruginosa [1], 60 µg/mL; in assay [2] it was 4 µg/mL; with Pseudomonas aeruginosa [3], 40 µg/mL; in the assay with Klebsiella aerogenes, 15 µg/mL; in assay [4], 6 µg/mL. Moreover, the MIC in the assay on Salmonella worked out at 10 µg/mL; with Staphylococcus aureus [5] it was 30 µg/mL; in the assay with Escherichia coli it was 50 µg/mL; in the assay on Staphylococcus aureus [7] it was 50 µg/mL. Also, the “growth inhibition (GI)” value with Pasteurella multocida and in the assay with Streptococcus pyogenes was “Active” each time. In addition, the “growth inhibition (GI)” value (in the assay on Proteus vulgaris; in [6]) was “inactive” throughout.

These data come from ChEMBL document CHEMBL3243989, “Antibacterial N-[omega, omega'-bis(alicyclic and aryl)-sec-alkyl]poly(methylene)triamine and -tetramine hydrochloride salts” (J Med Chem, 1979).
